Reference: PMC5604209 (Journal of Cancer, 2017)

What was measured:
[1] = PK/PD in K562 xenograft model: compound concentration in tumor; type: in vivo, nude mice; conditions: nude, mouse, tumor tissue, po, 15 mg/kg
Outline: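 In nude mice bearing K562 xenografts, tumor tissue was collected 2 h after one oral dose (5 or 15 mg/kg) of test compound. Compound concentration in tumor samples was quantified by LC-MS/MS.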

K562 cells [2] = experiment: Apoptosis by Annexin V / 7-AAD flow cytometry; type: cell-based, human; conditions: 10 μM, 24 hours
Outline: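 K562 cells treated 24 h at 37 °C with test compound (0.1, 1.0 or 10 μM) or 0.1% DMSO. Cells were washed twice in PBS and resuspended in binding buffer with PE-Annexin V and 7-AAD for 15 min at RT in the dark. They were then diluted in binding buffer and read on a Guava flow cytometer. Early and late apoptotic fractions were scored.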

PDGFRβ = PDGFRβ (Homo sapiens, UniProt P09619); experiment: HTRF kinase enzyme assay; type: biochemical
Outline: (§1)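 Recombinant kinases were assayed by HTRF KinEASE-TK in 50 mM HEPES pH 7.0, 0.1 mM Na3VO4, 0.01% BSA, 5 mM MgCl2, 1 mM DTT. Compound was made as an 11-point 3-fold series from a 1 mM DMSO stock and mixed with kinase for 5 min. […] Anti-TK cryptate plus streptavidin-XL665 was added for 1 h at 23 °C before TR-FRET read-out. IC50 is the mean of three independent duplicate runs.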

Abl enzyme [3] = target: T1, Abl enzyme (Homo sapiens, UniProt P00519); experiment: Time-dependent inhibition and reversibility; type: biochemical
MKN-45 = experiment: Cell proliferation assay; type: cell-based; conditions: Homo sapiens, MKN-45, 72 h, read-out: Cell growth inhibition IC50
Outline: (§2)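 Cells were grown in DMEM or RPMI-1640 with 10% FBS and penicillin/streptomycin at 37 °C, 5% CO2. PBMC were isolated on Ficoll-Paque, and Ba/F3 Bcr-Abl lines were stably transfected. Cells were seeded at low density. DMSO stocks were 3-fold diluted from 10 mM to 0.3 nM, then into serum-free medium before addition. After 72 h, CellTiter-Glo (adherent; RT 10 min) or CellTiter-Blue (suspension; 4 h) was read. IC50 is the mean of three independent duplicate experiments.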

Kasumi-1 = experiment: Cell proliferation assay; type: cell-based; conditions: Homo sapiens, Kasumi 1, 72 h, read-out: Cell growth inhibition IC50
Outline: as §2

SMMC-7721 = experiment: Cell proliferation assay; type: cell-based; conditions: Homo sapiens, SMMC-7721, 72 h, read-out: Cell growth inhibition IC50
Outline: as §2

[4] = Pharmacokinetic studies in rats; type: in vivo; conditions: female, SD, rat, serum, po, 5 mg/kg
Outline: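 Female SD rats (5–6 weeks) received a single 5 mg/kg oral dose. Blood was sampled serially from 2 min to 24 h, and serum was separated by centrifugation and stored at −80 °C. Serum levels were measured by LC-MS/MS, and T1/2, Tmax, Cmax and AUC0-INF were derived.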

[5] = tested on: liver CYP450 enzymes (all tested enzymes); experiment: Liver CYP450 enzyme inhibition; type: in vitro ADME
K562 cells [6] = experiment: Cell cycle by propidium; type: cell-based, human; conditions: 1 nM, 24 hours
Outline: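 After 24 h exposure of K562 cells to test compound or DMSO, cells were washed in cold PBS and fixed overnight in ice-cold 70% ethanol. They were stained 1 h at 37 °C in PBS with 0.25 mg/mL RNase and 0.025 mg/mL propidium iodide. Cells were read on a Guava flow cytometer, and G1, S and G2/M fractions were quantified.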

VEGFR2 = VEGFR2 (Homo sapiens, UniProt P35968); experiment: HTRF kinase enzyme assay; type: biochemical
Outline: as §1

[7] = target: phosphorylation of Bcr-Abl (Homo sapiens, UniProt P00519+P11274); experiment: Western blot, K562 and KU812 cells; type: cell-based; conditions: for phosphorylation of Bcr-Abl kinase: 1 hour
Outline: (§3)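 K562 or KU812 cells (1×10⁶ per well) were plated overnight at 37 °C, 5% CO2. They were treated 1 h with a concentration series, or with 100 nM for 0–24 h; 0.1% DMSO served as control. BCA-normalized lysates were run on 10% SDS-PAGE and transferred to PVDF. Blots were blocked in TBS-0.1% Tween-20 with 5% BSA, then probed with phospho-specific primaries (2 h RT or 4 °C overnight) and HRP anti-rabbit (1 h RT). Detection was by ECL.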

Abl enzyme [8] = target: T1, Abl enzyme; experiment: Kinetic mechanism of inhibition versus ATP; type: biochemical
KU812 xenograft = experiment: KU812 tumor xenograft in nude mice; type: in vivo; conditions: 30 mg/kg QD; for treated mice with complete tumor regression: p < 0.01
[9] = tested on: phosphorylation of Bcr-Abl and ERK1/2; experiment: PK/PD in K562 xenograft model: Western blot of tumor samples; type: in vivo, nude mice; conditions: single oral dose 15 mg/kg, 2 hours
Outline: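 K562 xenografts in nude mice were given a single oral dose of test compound (5 or 15 mg/kg). Tumors were harvested 2 h later, and lysates were probed by Western blot with antibodies to phospho-Bcr-Abl and phospho-ERK1/2.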

EGFR = EGFR (Homo sapiens, UniProt P00533); experiment: Kinase enzyme assay; type: biochemical
MV-4-11 = experiment: Cell proliferation assay; type: cell-based; conditions: read-out: Cell growth inhibition IC50; MV-4-11, acute myeloid leukemia, 72 hours
Outline: as §2

PC-3 = experiment: Cell proliferation assay; type: cell-based; conditions: Homo sapiens, PC-3, 72 h, read-out: Cell growth inhibition IC50
Outline: as §2

phosphorylation of Crkl = experiment: Western blot, K562 and KU812 cells; type: cell-based, human; conditions: 100 nM, 1 hour
Outline: as §3

[10] = tested on: phosphorylated ERK1/2 and STAT5; experiment: Western blot, K562 and KU812 cells; type: cell-based, human
Outline: as §3

Human PBMC = experiment: Cell proliferation assay; type: cell-based; conditions: read-out: Cell growth inhibition IC50, human lymphocyte, 72 hours
Outline: as §2

Ba/F3-Bcr-abl^WT = experiment: Cell proliferation assay; type: cell-based, murine; conditions: Mus musculus, 72 h, read-out: Cell growth inhibition IC50
Outline: as §2

Abl (WT) = Abl (WT) (Homo sapiens, UniProt P00519); experiment: HTRF kinase enzyme assay; type: biochemical
Outline: as §1

c-Kit = c-Kit (Homo sapiens, UniProt P10721); experiment: HTRF kinase enzyme assay; type: biochemical
Outline: as §1

HL-60 = experiment: Cell proliferation assay; type: cell-based; conditions: Homo sapiens, HL-60, 72 h, read-out: Cell growth inhibition IC50
Outline: as §2

Abl (T315I) = Abl (T315I) (Homo sapiens, UniProt P00519, T315I); experiment: HTRF kinase enzyme assay; type: biochemical
K562 xenograft = experiment: K562 tumor xenograft in nude mice; type: in vivo; conditions: for tumor growth inhibition: p < 0.05
Outline: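 Female athymic nude mice (5–6 weeks) were implanted subcutaneously in the right flank with K562 cells in 100 µL serum-free medium. Once tumors reached about 150–300 mm³, mice were randomized (10 per group) to vehicle or test compound at 5, 15 or 45 mg/kg by daily oral gavage. Caliper volume (w²×l)/2 and body weight were recorded every 2–3 days. TGI was taken versus vehicle, with t-test.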

Ba/F3-Bcr-abl^T315I = experiment: Cell proliferation assay; type: cell-based, murine; conditions: Mus musculus, 72 h, read-out: Cell growth inhibition IC50
Outline: as §2

c-Kit, sequence (P10721 26-976): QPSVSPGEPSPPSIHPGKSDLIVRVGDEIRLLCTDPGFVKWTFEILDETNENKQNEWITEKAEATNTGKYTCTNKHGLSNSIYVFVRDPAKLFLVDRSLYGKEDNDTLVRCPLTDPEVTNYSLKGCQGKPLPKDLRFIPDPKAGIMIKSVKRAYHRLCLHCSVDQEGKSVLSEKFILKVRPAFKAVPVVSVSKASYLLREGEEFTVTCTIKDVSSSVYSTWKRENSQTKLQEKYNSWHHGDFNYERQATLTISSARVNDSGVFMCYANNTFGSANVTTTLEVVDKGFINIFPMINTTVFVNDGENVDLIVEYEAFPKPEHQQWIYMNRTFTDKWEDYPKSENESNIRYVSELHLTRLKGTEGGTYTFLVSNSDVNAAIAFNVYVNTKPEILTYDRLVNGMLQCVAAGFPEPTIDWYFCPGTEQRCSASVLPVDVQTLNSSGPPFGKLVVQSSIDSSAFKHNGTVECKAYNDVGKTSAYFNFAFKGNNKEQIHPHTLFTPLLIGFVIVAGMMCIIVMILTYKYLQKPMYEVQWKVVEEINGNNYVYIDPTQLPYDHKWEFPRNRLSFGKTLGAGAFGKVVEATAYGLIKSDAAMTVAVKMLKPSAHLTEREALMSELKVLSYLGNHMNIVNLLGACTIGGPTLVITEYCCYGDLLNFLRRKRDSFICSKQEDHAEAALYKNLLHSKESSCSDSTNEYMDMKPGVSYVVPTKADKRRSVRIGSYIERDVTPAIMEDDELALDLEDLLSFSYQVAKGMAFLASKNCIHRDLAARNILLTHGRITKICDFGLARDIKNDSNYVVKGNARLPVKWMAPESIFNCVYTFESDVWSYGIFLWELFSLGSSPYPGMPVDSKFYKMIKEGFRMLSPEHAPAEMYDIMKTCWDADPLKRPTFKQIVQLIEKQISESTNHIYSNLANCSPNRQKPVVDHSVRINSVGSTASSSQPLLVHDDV
EGFR, sequence (P00533 25-1210): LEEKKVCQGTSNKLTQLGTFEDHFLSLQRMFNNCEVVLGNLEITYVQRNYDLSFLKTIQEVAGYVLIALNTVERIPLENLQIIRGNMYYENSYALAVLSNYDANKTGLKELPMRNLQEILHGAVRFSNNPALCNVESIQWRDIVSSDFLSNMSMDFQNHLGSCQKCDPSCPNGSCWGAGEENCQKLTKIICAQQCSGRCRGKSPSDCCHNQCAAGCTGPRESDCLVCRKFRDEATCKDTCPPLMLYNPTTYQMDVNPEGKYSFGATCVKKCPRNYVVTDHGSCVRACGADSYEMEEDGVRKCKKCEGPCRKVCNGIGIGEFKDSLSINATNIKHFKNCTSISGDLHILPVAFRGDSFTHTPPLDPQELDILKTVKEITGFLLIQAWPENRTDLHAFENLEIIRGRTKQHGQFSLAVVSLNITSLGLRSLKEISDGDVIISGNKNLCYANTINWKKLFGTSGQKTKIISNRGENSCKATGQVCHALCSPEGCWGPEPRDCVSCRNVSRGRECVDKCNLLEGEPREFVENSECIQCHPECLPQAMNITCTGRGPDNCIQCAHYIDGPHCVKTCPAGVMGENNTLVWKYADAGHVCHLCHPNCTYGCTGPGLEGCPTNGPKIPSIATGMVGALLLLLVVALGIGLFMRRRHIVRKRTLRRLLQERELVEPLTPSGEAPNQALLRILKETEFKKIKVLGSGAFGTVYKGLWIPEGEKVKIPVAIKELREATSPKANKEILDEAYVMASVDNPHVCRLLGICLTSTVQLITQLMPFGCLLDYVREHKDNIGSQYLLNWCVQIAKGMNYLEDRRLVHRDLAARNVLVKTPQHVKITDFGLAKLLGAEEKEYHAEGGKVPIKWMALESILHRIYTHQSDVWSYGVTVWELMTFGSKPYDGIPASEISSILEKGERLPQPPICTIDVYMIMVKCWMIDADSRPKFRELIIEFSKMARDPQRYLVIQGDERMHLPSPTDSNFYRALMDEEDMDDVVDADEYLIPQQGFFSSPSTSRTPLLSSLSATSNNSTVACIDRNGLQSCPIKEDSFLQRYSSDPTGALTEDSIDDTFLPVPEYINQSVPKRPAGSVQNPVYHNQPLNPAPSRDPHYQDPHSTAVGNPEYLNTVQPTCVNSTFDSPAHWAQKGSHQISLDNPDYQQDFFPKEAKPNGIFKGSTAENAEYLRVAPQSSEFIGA
PDGFRβ, sequence (P09619 33-1106): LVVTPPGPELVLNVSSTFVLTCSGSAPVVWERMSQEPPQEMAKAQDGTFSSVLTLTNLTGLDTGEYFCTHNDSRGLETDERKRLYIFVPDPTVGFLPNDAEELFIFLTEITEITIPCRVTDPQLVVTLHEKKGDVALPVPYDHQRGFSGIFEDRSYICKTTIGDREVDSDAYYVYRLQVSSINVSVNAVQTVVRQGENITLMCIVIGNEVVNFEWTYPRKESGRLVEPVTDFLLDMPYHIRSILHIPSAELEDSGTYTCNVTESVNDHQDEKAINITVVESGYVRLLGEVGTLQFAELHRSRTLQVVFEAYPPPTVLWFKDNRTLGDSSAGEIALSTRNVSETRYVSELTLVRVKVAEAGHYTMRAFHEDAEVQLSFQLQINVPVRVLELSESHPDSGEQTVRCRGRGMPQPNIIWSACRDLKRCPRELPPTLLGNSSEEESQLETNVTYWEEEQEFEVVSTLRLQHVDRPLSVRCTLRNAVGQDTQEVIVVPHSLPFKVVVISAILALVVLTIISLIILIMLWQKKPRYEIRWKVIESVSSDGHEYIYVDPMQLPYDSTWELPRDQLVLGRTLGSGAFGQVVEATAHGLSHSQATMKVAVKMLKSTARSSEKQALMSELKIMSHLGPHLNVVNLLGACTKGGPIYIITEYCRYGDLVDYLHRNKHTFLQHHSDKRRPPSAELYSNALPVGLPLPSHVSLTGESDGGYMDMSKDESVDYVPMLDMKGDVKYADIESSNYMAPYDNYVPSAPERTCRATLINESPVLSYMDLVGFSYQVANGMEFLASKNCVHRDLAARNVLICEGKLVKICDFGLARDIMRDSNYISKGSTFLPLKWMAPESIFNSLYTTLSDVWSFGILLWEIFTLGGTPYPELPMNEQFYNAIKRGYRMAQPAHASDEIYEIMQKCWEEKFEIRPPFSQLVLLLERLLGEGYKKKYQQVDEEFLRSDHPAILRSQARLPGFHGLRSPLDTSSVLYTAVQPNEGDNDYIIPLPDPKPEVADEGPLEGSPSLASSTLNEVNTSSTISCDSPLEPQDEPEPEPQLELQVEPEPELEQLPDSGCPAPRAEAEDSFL
VEGFR2, sequence (P35968 20-1356): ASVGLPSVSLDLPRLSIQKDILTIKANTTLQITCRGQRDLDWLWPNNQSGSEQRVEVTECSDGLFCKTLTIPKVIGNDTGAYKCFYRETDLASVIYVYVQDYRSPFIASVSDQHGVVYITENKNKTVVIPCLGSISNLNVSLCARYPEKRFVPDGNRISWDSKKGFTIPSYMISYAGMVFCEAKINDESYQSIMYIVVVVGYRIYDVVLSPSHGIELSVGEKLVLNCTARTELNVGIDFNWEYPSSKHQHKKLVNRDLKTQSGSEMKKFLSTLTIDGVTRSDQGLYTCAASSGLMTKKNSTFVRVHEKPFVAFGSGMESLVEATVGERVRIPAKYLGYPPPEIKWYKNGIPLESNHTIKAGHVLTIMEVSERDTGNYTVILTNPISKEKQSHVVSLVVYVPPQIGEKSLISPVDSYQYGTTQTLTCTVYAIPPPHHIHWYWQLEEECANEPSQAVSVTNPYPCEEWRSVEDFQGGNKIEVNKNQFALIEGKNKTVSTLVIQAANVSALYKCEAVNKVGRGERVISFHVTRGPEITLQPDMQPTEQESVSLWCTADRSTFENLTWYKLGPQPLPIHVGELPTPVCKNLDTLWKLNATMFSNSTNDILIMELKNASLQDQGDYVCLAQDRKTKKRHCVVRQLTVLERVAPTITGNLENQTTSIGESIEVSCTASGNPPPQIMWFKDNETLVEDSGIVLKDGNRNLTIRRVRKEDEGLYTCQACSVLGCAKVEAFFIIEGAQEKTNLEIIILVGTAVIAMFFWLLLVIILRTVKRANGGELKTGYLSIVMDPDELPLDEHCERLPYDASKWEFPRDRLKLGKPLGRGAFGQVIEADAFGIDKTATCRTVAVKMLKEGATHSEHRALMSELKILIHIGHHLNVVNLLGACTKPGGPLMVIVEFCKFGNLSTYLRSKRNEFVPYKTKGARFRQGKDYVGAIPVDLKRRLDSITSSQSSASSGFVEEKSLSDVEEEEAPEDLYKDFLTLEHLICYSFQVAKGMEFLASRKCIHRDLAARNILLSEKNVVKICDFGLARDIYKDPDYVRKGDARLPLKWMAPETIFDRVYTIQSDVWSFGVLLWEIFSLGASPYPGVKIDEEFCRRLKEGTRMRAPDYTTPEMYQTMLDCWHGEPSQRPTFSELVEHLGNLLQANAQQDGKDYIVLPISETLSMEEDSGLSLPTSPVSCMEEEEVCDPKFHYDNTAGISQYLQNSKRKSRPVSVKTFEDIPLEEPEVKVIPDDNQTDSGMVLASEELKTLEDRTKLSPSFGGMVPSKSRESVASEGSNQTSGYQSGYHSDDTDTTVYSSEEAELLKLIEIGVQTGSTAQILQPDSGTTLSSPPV

concentration at 2 h [1]: 254 ng/mL
IC50 (PDGFRβ): 106 nM
koff (Abl enzyme [3]): 5.37e-05 s⁻¹
IC50 (Abl enzyme [3]; IC50 for Abl kinase, Normal (no preincubation, 0 min)): 12.1 nM
decrease of IC50 after preincubation (Abl enzyme [3]; from 12.1 nM to 1.3 nM, 120 min): 9 fold
IC50 (MKN-45): 1000 to 10000 nM
IC50 (SMMC-7721): 1000 to 10000 nM
AUC(0-inf) [4]: 5420 ng·h/mL
Cmax [4]: 303 ng/mL
Tmax [4]: 6.67 h
half-life [4]: 8.83 h
IC50 [5]: > 10000 nM
IC50 (VEGFR2): 48.9 nM
phosphorylation of Bcr-Abl kinase ([7]; 10 nM): significantly suppressed
phosphorylation of Bcr-Abl kinase ([7]; 100 nM): totally blocked
duration of blockage of phosphorylation of Bcr-Abl and Crkl ([7]; time course, 100 nM): at least 24 hours
Ki (Abl enzyme [8]): 7.3 nM
Ki' (Abl enzyme [8]; enzyme-ATP complex): 775 nM
IC50 (EGFR): 130 nM
IC50 (MV-4-11): 232 ± 55 nM
IC50 (PC-3): 1000 to 10000 nM
IC50 (Ba/F3-Bcr-abl^WT): 1.6 ± 0.3 nM
IC50 (Abl (WT)): 21.3 ± 1.1 nM
IC50 (c-Kit): 9.2 nM
IC50 (HL-60): 1000 to 10000 nM
IC50 (Abl (T315I)): 65 ± 6.2 nM
IC50 (Ba/F3-Bcr-abl^T315I): 18.5 ± 12 nM
Compound: Cc1ccc(NC(=O)c2ccc3c(c2)CC[C@@H]3N2CCN(C)CC2)cc1C#Cc1cnc2ccc(Cl)nn12 [CT-721, (S)-N-(3-((6-chloroimidazo[1,2-b]pyridazin-3-yl)ethynyl)-4-methylphenyl)-1-(4-methylpiperazin-1-yl)-2,3-dihydro-1H-indene-5-carboxamide]
late-phase apoptosis (K562 cells [2]): late-phase apoptosis was also observed
IC50 (Kasumi-1): 53 ± 6 nM
cell cycle arrest (K562 cells [6]): pronounced G0/G1 phase arrest
tumor growth (KU812 xenograft; after 5 days): notably inhibited with partial regression observed
treated mice with complete tumor regression (KU812 xenograft; after 8 days): 50%
treated mice with complete tumor regression (KU812 xenograft; after 18 days): 80%
body weight of xenograft mice (KU812 xenograft; compared to the vehicle group): no significant body weight loss
Bcr-Abl and ERK phosphorylation in tumor [9]: almost complete inhibition
phosphorylation of Crkl (phosphorylation of Crkl): significantly inhibited
levels of phosphorylated ERK1/2 and STAT5 [10]: dose-dependently repressed
IC50 (Human PBMC): 1000 to 10000 nM
tumor growth inhibition (K562 xenograft; K562 xenograft, 5 mg/kg PO QD): 51.4%
tumor growth inhibition (K562 xenograft; K562 xenograft, 15 mg/kg PO QD, 12 days): 76%
mice completely cured, tumors disappeared completely (K562 xenograft; K562 xenograft, 45 mg/kg PO QD, 9 days, p < 0.01): 90%
body weight of xenograft mice (K562 xenograft; K562 xenograft, 5, 15 and 45 mg/kg): without causing significant bodyweight loss
